This is an account of results in ChEMBL document CHEMBL2057168, “(1aR,5aR)1a,3,5,5a-Tetrahydro-1H-2,3-diaza-cyclopropa[a]pentalene-4-carboxylic acid (MK-1903): a potent GPR109a agonist that lowers free fatty acids in humans” (J Med Chem, 2012).

Each structure is given as a SMILES string. The source made the active and inactive calls. The calls are words filed in the database; no cut-off is given here.

Series [1] has as its system Rattus norvegicus. In words: Antidyslipedic activity in fasted Sprague-Dawley rat assessed as decrease in free fatty acid level at 0.01 to 100 mg/kg, po by NEFA C-free fatty acid assay. The format is functional. More on the design: scale not given: the % may be the effect or the level left. The following applies: dose mg/kg 0.01-100. In short, it runs like this:
(§1)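 Male Sprague-Dawley rats fasted, compound by oral gavage, serial plasma sampling after dosing for free fatty acids over a time course; vehicle-dosed control group.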

In series [2] the test system is Rattus norvegicus. In words: Antidyslipedic activity in fasted Sprague-Dawley rat assessed as decrease in free fatty acid level at 0.1 to 30 mg/kg, po by NEFA C-free fatty acid assay. The following applies: dose mg/kg 0.1-30. More on the design: scale not given: the % may be the effect or the level left. The format is functional. The gist of the method: as §1
The next series concerns Mus musculus. Description: Toxicity in C57/Bl6 mouse assessed as increase in cutaneous blood flow in ear at 100 mg/kg, ip after 5 mins relative to vehicle treated control by laser doppler flowmetry. In kind it is organism-based. The conditions noted are these: in vivo. More on the design: dose 100 mg/kg, route intraperitoneal. In short, it runs like this: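 Male C57/Bl6 mice (8–10 weeks, ~25 g) anesthetized with Nembutal ip (80 mg/10 mL/kg). Ear perfusion recorded by laser Doppler imaging: 3 min baseline, then vehicle (PBS, 40% HPBCD or 0.5% methylcellulose) or compound given ip at 5 mL/kg through a preinserted syringe, with readings for ~15 min. Expressed as % change of perfusion over baseline.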

Series [3] is described as follows: Blood clearance in mouse. The format is ADME, organism-based. The conditions noted are these: whole blood. The gist of the method: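 Pharmacokinetics across species; for mice, clearance determined in blood rather than plasma following dosing.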
Series [4] can be described thus: Terminal half life in Sprague-Dawley rat at 2 mg/kg, iv. In kind it is ADME, organism-based. More on the design: dose 2 mg/kg, route intravenous. The conditions noted are these: in vivo, read-out: beta t1/2 (converted). In short, it runs like this:
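Male Sprague-Dawley rats were dosed at 10 mg/kg po or 2 mg/kg iv in 80% PEG400/20% phosphate-buffered saline, fasted overnight before the oral dose. Jugular blood was sampled serially from 0.25 to 21 h over 24 h, and heparinized plasma was prepared. Drug was assayed by HPLC/MS/MS (quantitation range 1–2000 ng/mL).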

A short description of series [5]: AUC (0 to 12 hrs) in human at 50 mg, po BID administered on day 1 followed by 2-day wash out period after which dosing continued up to day 11 measured on day 4. In kind it is ADME, organism-based. More on the design: time < 12 hr, dose 50 mg, route oral. The following applies: plasma. In short, it runs like this:
(§2)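 Double-blind, placebo-controlled, randomized dose-escalation study in healthy male volunteers, six cohorts of eight (six active, two placebo). Oral dose on day 1, two-day washout, then dosing days 4–11; the 200 mg qd cohort was titrated over days 1–4. Venous blood taken predose and at 0.5–12 h on days 1, 4 and 11; plasma drug measured. τ 12 h (bid), 24 h (qd), 8 h (tid), 6 h (qid).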

Series [6] in a line: AUC (0 to 12 hrs) in human at 50 mg, po BID administered on day 1 followed by 2-day wash out period after which dosing continued up to day 11 measured on day 11. In kind it is ADME, organism-based. More on the design: dose 50 mg, time < 12 hr, route oral. The conditions noted are these: plasma. In short, it runs like this: as §2
A short description of series [7]: AUC (0 to 12 hrs) in human at 100 mg, po BID administered on day 1 followed by 2-day wash out period after which dosing continued up to day 11 measured on day 4. The format is ADME, organism-based. More on the design: time < 12 hr, dose 100 mg, route oral. The conditions noted are these: plasma. In short, it runs like this: as §2
Series [8] is described as follows: Drug excretion in human urine assessed as unchanged drug at 50 to 150 mg, po BID in administered on day 1 followed by 2-days wash out period after which dosing continued up to day 11. In kind it is ADME, organism-based. The following applies: read-out: Ae.
Series [9] has as its system Homo sapiens. Description: Antidyslipidemic activity in human assessed as decrease in free fatty acid level 150 mg, po TID administered on day 1 followed by 2-days wash out period after which dosing continued up to day 11 measured on day 4 and 11. In kind it is functional, organism-based. The gist of the method:
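Healthy male volunteers in a randomized, double-blind, placebo-controlled multiple-dose study, six active and two placebo subjects per cohort. Oral dosing on day 1, two-day washout, then days 4–11, with titration over days 1–4 for the qd arm.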

For series [10], the system named is Homo sapiens. Description: Toxicity in human assessed as occurrence of flushing administered as single dose. In kind it is organism-based. The following applies: in vivo. The gist of the method: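 Healthy volunteers scored subject-reported flushing with a flushing symptoms questionnaire after single oral doses and during repeat divided daily dosing.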
Series [11] relates to Homo sapiens. In words: Antidyslipidemic activity in dyslipidemia patient assessed as change in triglyceride level at 150 mg administered TID during four week study relative to control. In kind it is functional.
A short description of series [12]: Cmax in human at 50 mg, po BID administered on day 1 followed by 2-day wash out period after which dosing continued up to day 11 measured on day 4. In kind it is ADME, organism-based. More on the design: dose 50 mg, route oral. The following applies: in vivo. In short, it runs like this: (§3)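 Healthy male volunteers took part in a double-blind, randomized, placebo-controlled dose-escalation study, with cohorts of 8 (6 on drug, 2 on placebo). Each subject got an oral dose on day 1, then a 2-day washout, then dosing on days 4–11. The 200 mg qd group was titrated over days 1–4. Venous plasma was sampled predose and 0.5–12 h postdose on days 1, 4 and 11, and predose on days 5–10 for troughs.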

The nature of series [13]: Cmax in human at 50 mg, po BID administered on day 1 followed by 2-day wash out period after which dosing continued up to day 11 measured on day 11. The format is ADME, organism-based. More on the design: dose 50 mg, route oral. The following applies: in vivo. In short, it runs like this:
as §3

A short description of series [14]: Cmax in human at 100 mg, po BID administered on day 1 followed by 2-day wash out period after which dosing continued up to day 11 measured on day 4. More on the design: dose 100 mg, route oral. The conditions noted are these: in vivo. In kind it is ADME, organism-based. The gist of the method: as §2
Series [15] can be described thus: Cmax in human at 150 mg, po TID administered on day 1 followed by 2-days wash out period after which dosing continued up to day 11 measured on day 4. The format is ADME, organism-based. More on the design: dose 150 mg, route oral. The following applies: in vivo. The gist of the method: as §3
The nature of series [16]: Cmax in human at titreated po dose administered from day 1 to 4 followed by 200 mg, po QD administered up to day 11 measured on day 4. More on the design: dose 200 mg, route oral. The following applies: in vivo. In kind it is ADME, organism-based. The gist of the method:
as §3

Series [17] is described as follows: Cmin in human at 100 mg, po BID administered on day 1 followed by 2-day wash out period after which dosing continued up to day 11 measured on day 11 at 12 hrs. The format is ADME, organism-based. The following applies: in vivo, read-out: Cmin. In short, it runs like this: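 Healthy male volunteers, double-blind placebo-controlled randomized dose escalation; cohorts of eight (six active, two placebo). Oral dose on day 1, two-day washout, then dosing days 4–11. Venous blood predose and 0.5, 1, 1.5, 2, 4, 6, 8, 10, 12 h postdose on days 1, 4 and 11 for plasma drug; dosing interval (τ) 12 h for BID, 8 h for TID; Ctrough taken at end of interval.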

Series [18] in a line: Cmin in human at 150 mg, po BID administered on day 1 followed by 2-day wash out period after which dosing continued up to day 11 measured on day 1 at 12 hrs. The format is ADME, organism-based. The following applies: in vivo, read-out: Cmin. In short, it runs like this: as §3
Series [19] can be described thus: Cmin in human at 150 mg, po BID administered on day 1 followed by 2-day wash out period after which dosing continued up to day 11 measured on day 11 at 12 hrs. In kind it is ADME, organism-based. The following applies: in vivo, read-out: Cmin. In short, it runs like this: as §3
The nature of series [20]: Tmax in human at 50 mg, po BID administered on day 1 followed by 2-day wash out period after which dosing continued up to day 11 measured on day 4. In kind it is ADME, organism-based. The following applies: in vivo. The gist of the method: (§4)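 Double-blind, placebo-controlled, randomized multiple oral dose study in healthy male volunteers (cohorts of eight; six active, two placebo). Dose given on day 1, then a two-day washout, then dosing days 4–11; for the QD arm, subjects were titrated over days 1–4. Venous plasma sampled predose and 0.5, 1, 1.5, 2, 4, 6, 8, 10, 12 h postdose on days 1, 4 and 11. Tmax reported as median (min–max).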

Series [21] is described as follows: Tmax in human at 100 mg, po BID administered on day 1 followed by 2-day wash out period after which dosing continued up to day 11 measured on day 1. The following applies: in vivo. In kind it is ADME, organism-based. The gist of the method: as §3
Series [22] is described as follows: Tmax in human at 150 mg, po TID administered on day 1 followed by 2-days wash out period after which dosing continued up to day 11 measured on day 4. The format is ADME, organism-based. The conditions noted are these: in vivo. The gist of the method:
as §4

For orientation: clearance means a measure of how efficiently the substance is removed, as volume per time. What is called AUC is concentration integrated over time. A word on the Cmax: it is the peak of the concentration-time curve. As a reminder, the Tmax is the time from dosing to the highest level. As to `O=C(O)c1n[nH]c2c1C[C@H]1C[C@@H]21`, the Activity with Rattus norvegicus [1] is on record as 90%; in the series with Rattus norvegicus [2], 90%; in the series on Mus musculus, 30%; in the series with Homo sapiens [10], “Dose-dependent effect”; in the series with Homo sapiens [11], -10.3%. Also, the clearance in [3] is 10 mL/min/kg. Further, the half-life in series [4] was 2.4 h. In addition, the AUC at 12 h is 0.0261 µM·h in series [5], 0.0254 µM·h in series [6] and 0.0657 µM·h in series [7]. In series [8], the dose excreted is 70%. Further, the result in the series with Homo sapiens [9] was Active. Further, the Cmax in series [12] is 12.3 nM; in series [13], 16.2 nM; in [14], 33.1 nM; in series [15] it was 52.6 nM; in series [16], 56.3 nM. Also, the concentration at 12 h was 0.104 nM in [17], 0.316 nM in series [18] and 0.208 nM in [19]. Besides, the Tmax was found to be 1.25 h in [20], 1 h in series [21] and 0.5 h in series [22].
